# Experimental data from publication PMC4029328 (Biomedical chromatography : BMC, 2013).
# Like-named read-outs stand apart in the source and are kept apart here.
# Columns and labels:
# [1] = Stability of 7-OHMG in rat plasma QC samples; assay type: in vitro ADME; details: for Concentration measured: n=6
# [2] = tested on: mice; details: ref Matsumoto et al., 2005, cited from earlier work
# [3] = Intravenous pharmacokinetic study in rats; assay type: in vivo; details: 4 mg/kg IV bolus, male Sprague Dawley rats, n=6, mean ± SD
# Summary of the method: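 Male rats 240-250 g, housed 48 h, fasted 12 h predose and 4 h postdose, water free. Dosed via jugular vein cannula, 30 s bolus in 10% PEG 400 in water, prepared same day. Chloroform liquid-liquid extraction with tryptoline internal standard. Noncompartmental analysis.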
# [4] = at equi-antinociceptive doses; ref Matsumoto et al., 2006; cited from earlier work
# [5] = tested on: opioid receptors; details: in vitro assays; ref Horie et al., 2005; cited from earlier work
# [6] = tested on: μ-opioid receptors; details: ref Matsumoto et al., 2004, 2006; cited from earlier work
# [7] = tested on: opioid receptors; details: pharmacological experiments; ref Watanabe et al., 1997; cited from earlier work
# [8] = rat plasma, long term 30 days at -20 °C, spiked 20 ng/mL
# [9] = rat plasma, long term 30 days at -20 °C, spiked 600 ng/mL
# [10] = rat plasma, long term 30 days at -20 °C, spiked 3200 ng/mL
# [11] = rat plasma, short term 12 hr at 25 °C, spiked 20 ng/mL
# [12] = rat plasma, short term 12 hr at 25 °C, spiked 600 ng/mL
# [13] = rat plasma, short term 12 hr at 25 °C, spiked 3200 ng/mL
# [14] = rat plasma, three freeze thaw cycles, spiked 20 ng/mL
# [15] = rat plasma, three freeze thaw cycles, spiked 600 ng/mL
# [16] = rat plasma, three freeze thaw cycles, spiked 3200 ng/mL
# [17] = reconstituted plasma extract, auto sampler 12 hr at 25 °C, spiked 20 ng/mL
# [18] = reconstituted plasma extract, auto sampler 12 hr at 25 °C, spiked 600 ng/mL
molecule,measurement,setting,value
"CC[C@@H]1CN2CC[C@@]3(O)C(=Nc4cccc(OC)c43)[C@@H]2C[C@@H]1/C(=C\OC)C(=O)OC [7-OHMG, 7-hydroxymitragynine]",Short-term stability in plasma,[1]; 12 h at room temperature,stable
same,Auto-sampler stability of reconstituted samples,[1]; 12 h in auto-sampler at 25 °C,stable
same,Long-term stability in plasma,[1]; 30 days at -20 °C,stable
same,Accuracy (measured vs spiked concentration),[1]; [8],98%
same,Concentration measured,[1]; [8],19.6 ± 0.8 ng/mL
same,Accuracy (measured vs spiked concentration),[1]; [9],101.7%
same,Concentration measured,[1]; [9],610.4 ± 28.8 ng/mL
same,Accuracy (measured vs spiked concentration),[1]; [10],95.6%
same,Concentration measured,[1]; [10],3058.2 ± 320.4 ng/mL
same,Accuracy (measured vs spiked concentration),[1]; [11],101.5%
same,Concentration measured,[1]; [11],20.3 ± 1.3 ng/mL
same,Accuracy (measured vs spiked concentration),[1]; [12],108.8%
same,Concentration measured,[1]; [12],652.7 ± 17.8 ng/mL
same,Accuracy (measured vs spiked concentration),[1]; [13],102.8%
same,Concentration measured,[1]; [13],3289.4 ± 197.2 ng/mL
same,Accuracy (measured vs spiked concentration),[1]; [14],102%
same,Concentration measured,[1]; [14],20.4 ± 0.3 ng/mL
same,Accuracy (measured vs spiked concentration),[1]; [15],105.2%
same,Concentration measured,[1]; [15],631.3 ± 40.2 ng/mL
same,Accuracy (measured vs spiked concentration),[1]; [16],103.5%
same,Concentration measured,[1]; [16],3312.5 ± 163.5 ng/mL
same,Accuracy (measured vs spiked concentration),[1]; [17],95.5%
same,Concentration measured,[1]; [17],19.1 ± 0.7 ng/mL
same,Accuracy (measured vs spiked concentration),[1]; [18],94.7%
same,Concentration measured,[1]; [18],568.3 ± 43.9 ng/mL
same,Accuracy (measured vs spiked concentration),"[1]; reconstituted plasma extract, auto sampler 12 hr at 25 °C, spiked 3200 ng/mL",99.8%
same,Freeze-thaw stability in plasma,"[1]; three freeze-thaw cycles, stored at -20 °C and thawed to room temperature",stable
same,Place preference,[2]; 1 mg/kg dose,slight place preference
same,Place preference,[2]; 2 mg/kg dose,strong place preference
same,AUC0→∞,[3],98.3 ± 32.1 µg·min/mL
same,CL,[3],44.2 ± 14.8 mL/min/kg
same,Cmax,[3],3000 ± 300 ng/mL
same,MRT,[3],70.9 ± 10.0 min
same,T1/2,[3],22.9 ± 3.6 min
same,Vd,[3],1.5958 ± 0.5863 L/kg
same,Times less constipating than morphine,[4],4.9-6.4 times
same,Opioid agonistic effect among constituents of Mitragyna speciosa,[5],most potent effect
same,Affinity for μ- versus δ- and κ-opioid receptors,[6],higher affinity for μ-opioid receptors relative to the δ- and κ- receptors
mitragynine,Effect on opioid receptors,[7],agonistic effects on opioid receptors
